Data reported in ChEMBL document CHEMBL5120823, “Feature-Based Molecular Networking Discovery of Bromopyrrole Alkaloids from the Marine Sponge Agelas dispar” (J Nat Prod, 2022).
Converted amounts (≈) assume the structure as drawn.

Columns and labels:
[1] = test system: Escherichia coli; assay: Antibacterial activity against Escherichia coli ATCC 25922 incubated for 24 hrs by broth microdilution method; assay type: functional
Summary of the method: (§1)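 CLSI-based broth microdilution. Pure bacterial suspensions were set to 0.5 McFarland (about (1−2) × 10^8 CFU/mL) and diluted to a final inoculum of about 5 × 10^5 CFU/mL. Compounds were tested in 2-fold dilutions from 100 to 0.78 μM and incubated at 35 °C for 24 h. MIC was read as the lowest concentration with no growth visible to the unaided eye.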

[2] = test system: Escherichia coli; assay: Antibacterial activity against ESBL-producing Escherichia coli ATCC 35218 incubated for 24 hrs by broth microdilution method; assay type: functional; summary of the method: as §1
[3] = test system: Klebsiella pneumoniae; assay: Antibacterial activity against Klebsiella pneumoniae ATCC 700603 incubated for 24 hrs by broth microdilution method; assay type: functional; summary of the method: as §1
[4] = test system: Klebsiella pneumoniae; assay: Antibacterial activity against carbapenem-resistant Klebsiella pneumoniae id-146/19 incubated for 24 hrs by broth microdilution method; assay type: functional
Summary of the method: (§2)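 CLSI-based broth microdilution. Pure bacterial suspensions adjusted to 0.5 McFarland (about (1−2) × 10^8 CFU/mL), then diluted to a final inoculum of about 5 × 10^5 CFU/mL (5 × 10^4 CFU/well). Compounds were tested in 2-fold dilutions from 100 to 0.78 μM. Plates incubated 24 h at 35 °C. MIC was the lowest concentration with complete growth inhibition by unaided eye, reported in μM.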

[5] = test system: Acinetobacter baumannii; assay: Antibacterial activity against Acinetobacter baumannii ATCC 19606 incubated for 24 hrs by broth microdilution method; assay type: functional; summary of the method: as §1
[6] = test system: Acinetobacter baumannii; assay: Antibacterial activity against carbapenem-resistant Acinetobacter baumannii id-261/16 incubated for 24 hrs by broth microdilution method; assay type: functional; summary of the method: as §2
[7] = test system: Pseudomonas aeruginosa; assay: Antibacterial activity against Pseudomonas aeruginosa ATCC 27853 incubated for 24 hrs by broth microdilution method; assay type: functional; summary of the method: as §1
[8] = test system: Pseudomonas aeruginosa; assay: Antibacterial activity against carbapenem-resistant Pseudomonas aeruginosa S-6065/06 incubated for 24 hrs by broth microdilution method; assay type: functional; summary of the method: as §2
[9] = test system: Enterococcus faecalis; assay: Antibacterial activity against Enterococcus faecalis ATCC 29212 incubated for 24 hrs by broth microdilution method; assay type: functional; summary of the method: as §1
[10] = test system: Enterococcus faecalis; assay: Antibacterial activity against vancomycin resistant Enterococcus faecalis ATCC 51299 incubated for 24 hrs by broth microdilution method; assay type: functional; summary of the method: as §2
[11] = test system: Staphylococcus aureus; assay: Antibacterial activity against Staphylococcus aureus ATCC 25923 incubated for 24 hrs by broth microdilution method; assay type: functional; summary of the method: as §2
[12] = test system: Staphylococcus aureus; assay: Antibacterial activity against oxacillin-resistant Staphylococcus aureus ATCC 33591 incubated for 24 hrs by broth microdilution method; assay type: functional; summary of the method: as §2
[13] = Hemolytic activity against BALB/c mouse erythrocyte at 100 uM measured after 2 hrs relative to control; assay type: toxicity, cell-based; conditions: erythrocytes, read-out: Activity
Summary of the method: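 BALB/c mouse erythrocytes, as a 3% suspension in 1× PBS, were exposed to compound at 100 to 6.25 μM for 2 h at 24 °C. Hemolysis was read as supernatant optical density at 570 nm. Distilled water gave maximum hemolysis, and untreated erythrocytes served as the negative control.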

[14] = test system: OVCAR3 (Homo sapiens); assay: Cytotoxicity against human OVCAR3 cells assessed as inhibition of cell viability at 50 uM incubated for 72 hrs by MTT assay relative to control

With `Nc1nc([C@@H]2c3[nH]c(N)nc3C[C@H](CNC(=O)c3cc(Br)c[nH]3)[C@H]2CNC(=O)c2cc(Br)c[nH]2)c[nH]1` the MIC [1] was 100 µM (≈ 62 µg/mL), the MIC [2] was 100 µM (≈ 62 µg/mL) and the MIC [3] was over 100 µM. It also gave an MIC [4] of over 100 µM, an MIC [5] of over 100 µM and an MIC [6] of over 100 µM. For the same molecule, the MIC [7] was 50 µM (≈ 31 µg/mL), the MIC [8] was over 100 µM and the MIC [9] was over 100 µM. The MIC [10] was over 100 µM, the MIC [11] was over 100 µM and the MIC [12] was over 100 µM. For the same molecule, the hemolysis at 2 h, 100 µM [13] was 2.3% and the Activity [14] was 50%.

Work on `Nc1nc([C@@H]2c3nc(N)[nH]c3C[C@H](CNC(=O)c3cc(Br)c(Br)[nH]3)[C@H]2CNC(=O)c2cc(Br)c(Br)[nH]2)c[nH]1` yielded an MIC [1] of 12.5 µM (≈ 9.73 µg/mL), an MIC [2] of 12.5 µM (≈ 9.73 µg/mL) and an MIC [3] of 12.5 µM (≈ 9.73 µg/mL). For the same molecule, the MIC [4] was 25 µM (≈ 19.5 µg/mL), the MIC [5] was 100 µM (≈ 77.8 µg/mL) and the MIC [6] was 100 µM (≈ 77.8 µg/mL). The MIC [7] was 25 µM (≈ 19.5 µg/mL), the MIC [8] was 25 µM (≈ 19.5 µg/mL) and the MIC [9] was 6.2 µM (≈ 4.82 µg/mL). The MIC [10] was 6.2 µM (≈ 4.82 µg/mL), the MIC [11] was 6.2 µM (≈ 4.82 µg/mL) and the MIC [12] was 6.2 µM (≈ 4.82 µg/mL). For the same molecule, the hemolysis at 2 h, 100 µM [13] was 0.7%.

For `Nc1nc([C@@H]2c3[nH]c(N)nc3C[C@H](CNC(=O)c3cc(Br)c[nH]3)[C@H]2CNC(=O)c2cc(Br)c(Br)[nH]2)c[nH]1` [BROMOAGELIFERIN], the MIC [1] was 12.5 µM (≈ 8.74 µg/mL), the MIC [2] was 25 µM (≈ 17.5 µg/mL) and the MIC [3] was over 100 µM. For the same molecule, the MIC [4] was over 100 µM, the MIC [5] was over 100 µM and the MIC [6] was 100 µM (≈ 69.9 µg/mL). It also gave an MIC [7] of 12.5 µM (≈ 8.74 µg/mL), an MIC [8] of 50 µM (≈ 35 µg/mL) and an MIC [9] of over 100 µM. For the same molecule, the MIC [10] was over 100 µM, the MIC [11] was 12.5 µM (≈ 8.74 µg/mL) and the MIC [12] was 12.5 µM (≈ 8.74 µg/mL). For the same molecule, the hemolysis at 2 h, 100 µM [13] was 1.5%.
